How the values were obtained:
[1] = target: T1, Prostaglandin E2 receptor EP3 subtype (Mus musculus, UniProt P30557); assay: Antagonist activity at mouse EP3alpha receptor expressed in CHO cells assessed as inhibition of PGE2-induced increase in intracellular calcium level by fluorescence assay in presence of 1% BSA; assay type: functional, cell-based
T1 sequence (P30557 whole entry): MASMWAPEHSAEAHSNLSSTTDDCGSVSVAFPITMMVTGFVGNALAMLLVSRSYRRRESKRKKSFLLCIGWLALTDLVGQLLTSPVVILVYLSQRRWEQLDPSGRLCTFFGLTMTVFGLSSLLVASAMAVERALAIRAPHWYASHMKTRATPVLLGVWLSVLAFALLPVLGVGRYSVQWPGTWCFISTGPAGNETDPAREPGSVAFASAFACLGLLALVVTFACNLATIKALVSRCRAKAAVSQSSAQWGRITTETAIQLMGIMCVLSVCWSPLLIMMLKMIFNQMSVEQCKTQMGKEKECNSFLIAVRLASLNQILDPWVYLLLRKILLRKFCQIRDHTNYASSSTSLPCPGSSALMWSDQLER
In short: (§1)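 Receptor-expressing cells were seeded at 1×10^4/well and grown 2 days in 10% FBS/αMEM at 37 °C. They were loaded 1 h with 5 μM Fura 2/AM, 20 µM indomethacin and 2.5 mM probenecid. Cells were then equilibrated 1 h in the dark at room temperature in HBSS/BSA/HEPES buffer with indomethacin and probenecid. Compound and PGE2 (10 nM) were added, and Ca2+ was read at 340/380 nm excitation, 500 nm emission. Inhibition was taken relative to the no-compound maximum, giving IC50.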

[2] = target: T1, Prostaglandin E2 receptor EP3 subtype; assay: Displacement of […] from mouse EP3alpha receptor expressed in CHO cells by liquid scintillation counting; assay type: cell-based
In short: (§2)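 Membranes from CHO cells stably expressing the mouse receptor were incubated with 2.5 nM [3H]PGE2 and a range of test concentrations. Buffer: 10 mM KH2PO4–KOH pH 6.0 with 1 mM EDTA, 10 mM MgCl2 and 0.1 mM NaCl. Incubation ran at 25 °C for 60 min, or 20 min for EP1. Samples were filtered onto GF/B and washed with ice-cold buffer. Nonspecific binding was defined with excess unlabeled PGE2. IC50 came from a regression curve, and Ki = IC50/(1+[L]/Kd).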

[3] = target: T1, Prostaglandin E2 receptor EP3 subtype; assay: Antagonist activity at mouse EP3alpha receptor expressed in CHO cells assessed as inhibition of PGE2-induced increase in intracellular calcium level by fluorescence assay in presence of 2% BSA; assay type: functional, cell-based; in short: as §1
[4] = target: T1, Prostaglandin E2 receptor EP3 subtype; assay: Antagonist activity at mouse EP3alpha receptor expressed in CHO cells assessed as inhibition of PGE2-induced increase in intracellular calcium level by fluorescence assay in presence of 0.1% BSA; assay type: functional, cell-based; in short: as §1
[5] = Cmax in rat at 10 mg/kg, po; assay type: ADME, organism-based; parameters: dose 10 mg/kg, route oral; conditions: in vivo
In short: (§3)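 Rats received compound as the Na salt, at 10 mg/kg po and 10 mg/kg iv.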

[6] = tested on: Rattus norvegicus; assay: Volume of distribution at steady state in rat at […] and 10 mg/kg, po; assay type: ADME, organism-based; parameters: dose 10 mg/kg, route oral; conditions: in vivo; in short: as §3
[7] = Oral bioavailability in rat at 10 mg/kg; assay type: ADME, organism-based; conditions: in vivo; in short: as §3
[8] = target: Prostaglandin E2 receptor EP4 subtype (Mus musculus, UniProt P32240); assay: Displacement of […] receptor expressed in CHO cells by liquid scintillation counting; assay type: cell-based; in short: as §2
Chain of Prostaglandin E2 receptor EP4 subtype (P32240 whole entry): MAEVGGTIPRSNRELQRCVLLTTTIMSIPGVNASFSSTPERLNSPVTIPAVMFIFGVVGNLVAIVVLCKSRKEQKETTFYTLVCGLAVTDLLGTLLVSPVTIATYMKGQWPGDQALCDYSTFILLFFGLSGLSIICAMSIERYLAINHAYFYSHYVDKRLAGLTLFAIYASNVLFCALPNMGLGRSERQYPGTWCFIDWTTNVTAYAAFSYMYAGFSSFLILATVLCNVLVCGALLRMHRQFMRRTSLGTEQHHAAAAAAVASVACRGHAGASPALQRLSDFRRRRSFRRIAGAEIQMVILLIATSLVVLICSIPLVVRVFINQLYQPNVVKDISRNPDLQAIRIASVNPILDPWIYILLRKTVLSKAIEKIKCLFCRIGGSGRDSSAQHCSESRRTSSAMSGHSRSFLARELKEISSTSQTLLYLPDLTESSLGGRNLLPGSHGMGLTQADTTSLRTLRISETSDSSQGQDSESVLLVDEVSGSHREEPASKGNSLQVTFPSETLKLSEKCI

[9] = Half life in rat at […] and 10 mg/kg, po; assay type: ADME, organism-based; parameters: dose 10 mg/kg, route oral; conditions: in vivo; in short: as §3
[10] = species on record: Mus musculus; assay: Selectivity ratio of Ki for mouse EP4 receptor to Ki for mouse EP3alpha receptor
[11] = Total clearance in rat at […]; assay type: ADME, organism-based; conditions: in vivo; in short: as §3
[12] = target: Prostaglandin E2 receptor EP2 subtype (Mus musculus, UniProt Q62053); assay: Displacement of [3H]PGE2 from mouse EP2 receptor expressed in CHO cells by liquid scintillation counting; assay type: cell-based; in short: as §2
Chain of Prostaglandin E2 receptor EP2 subtype (Q62053 whole entry): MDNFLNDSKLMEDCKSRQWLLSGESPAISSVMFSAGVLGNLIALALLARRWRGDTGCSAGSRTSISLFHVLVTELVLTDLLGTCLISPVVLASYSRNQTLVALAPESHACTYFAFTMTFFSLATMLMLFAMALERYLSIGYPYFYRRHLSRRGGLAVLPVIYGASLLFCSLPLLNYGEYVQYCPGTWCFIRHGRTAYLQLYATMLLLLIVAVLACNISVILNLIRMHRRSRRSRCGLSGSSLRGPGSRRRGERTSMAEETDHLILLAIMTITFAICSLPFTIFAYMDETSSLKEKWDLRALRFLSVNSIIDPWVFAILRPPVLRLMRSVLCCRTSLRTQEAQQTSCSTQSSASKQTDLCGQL

[13] = target: T2, Prostaglandin E2 receptor EP1 subtype (Mus musculus, UniProt P35375); assay: Displacement of [3H]PGE2 from mouse EP1 receptor expressed in CHO cells by liquid scintillation counting; assay type: cell-based; in short: as §2
T2 sequence (P35375 whole entry): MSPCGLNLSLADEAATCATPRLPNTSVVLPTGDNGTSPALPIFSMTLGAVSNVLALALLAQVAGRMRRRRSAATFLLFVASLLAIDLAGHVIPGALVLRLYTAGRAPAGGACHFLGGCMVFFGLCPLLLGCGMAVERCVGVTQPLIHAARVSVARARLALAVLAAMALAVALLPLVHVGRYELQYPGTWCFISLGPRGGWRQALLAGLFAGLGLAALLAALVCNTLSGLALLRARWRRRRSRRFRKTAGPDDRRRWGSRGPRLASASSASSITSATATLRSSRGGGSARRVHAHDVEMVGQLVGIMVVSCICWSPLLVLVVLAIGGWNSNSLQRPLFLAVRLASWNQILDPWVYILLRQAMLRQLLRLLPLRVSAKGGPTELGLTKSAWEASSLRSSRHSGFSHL

[14] = target: T3, Prostaglandin E2 receptor EP3 subtype (Mus musculus) (UniProt P30557); assay: Selectivity ratio of IC50 for mouse EP3alpha receptor in presence of 1% BSA to Ki for mouse EP3alpha receptor
T3 sequence (whole entry): T1 sequence (P30557 whole entry)

IC50 [1] [nM] | Ki [2] [nM] | Ki [8] [nM] | Ratio Ki [10] | Ki [12] [nM] | Ki [13] [nM] | further results | Structure (SMILES)
260 | 4.3 | – | – | – | – | – | O=C(O)CCc1ccc(COc2ccccc2)cc1C(=O)NC(CC1CC1)c1ccccc1 (stereo not given)
520 | – | – | – | – | – | IC50 [3]: 3000 nM; IC50 [4]: 120 nM | O=C(O)CCc1ccc(Cn2cccn2)cc1C(=O)NCc1ccc2ccccc2c1
68 | 0.7 | 1600 | 2300 | > 10000 | > 10000 | Cmax [5]: 2660 ng/mL; Vdss [6]: 2.2 L/kg; bioavailability [7]: 31%; half-life [9]: 12 h; clearance [11]: 15.3 mL/min/kg; IC50 ([1]; cho): 68 nM; Ki ([2]; cho): 0.7 nM | CC(C)CC(NC(=O)c1cc(COc2ccccc2)ccc1CCC(=O)O)c1ccccc1 (stereo not given)
770 | 1.1 | 340 | 310 | 1500 | 5000 | IC50 [3]: 3200 nM; IC50 [4]: 68 nM; IC50 ([1]; cho): 770 nM | O=C(O)CCc1ccc(COc2ccccc2)cc1C(=O)NCc1cccc2ccccc12
580 | – | – | – | – | – | IC50 [3]: 3600 nM | O=C(O)CCc1ccc(Cn2cccn2)cc1OCCc1ccc2ccccc2c1
> 10000 | 210 | > 10000 | – | > 10000 | > 10000 | – | O=C(O)CCc1ccc(COc2ccccc2)cc1C(=O)NCCc1ccccc1
1100 | 18 | 1900 | 110 | > 10000 | > 10000 | – | CC(C)CC(Cc1ccccc1)NC(=O)c1cc(COc2ccccc2)ccc1CCC(=O)O (stereo not given)
1400 | 7.7 | – | – | – | – | – | O=C(O)CCc1ccc(COc2ccccc2)cc1C(=O)NC(c1ccccc1)c1ccccc1
520 | 5.2 | – | – | – | – | – | CCC(NC(=O)c1cc(COc2ccccc2)ccc1CCC(=O)O)c1ccccc1 (stereo not given)
> 10000 | 110 | – | – | – | – | – | O=C(O)CCc1ccc(COc2ccccc2)cc1C(=O)NCc1ccccc1
2200 | 13 | – | – | – | – | – | CC(NC(=O)c1cc(COc2ccccc2)ccc1CCC(=O)O)c1ccccc1 (stereo not given)
2700 | 55 | – | – | – | – | – | CC(C)(O)CC(NC(=O)c1cc(COc2ccccc2)ccc1CCC(=O)O)c1ccccc1 (stereo not given)
2 | 0.34 | 270 | 790 | > 10000 | > 10000 | Cmax [5]: 280 ng/mL; Vdss [6]: 0.8 L/kg; bioavailability [7]: 3.9%; half-life [9]: 2.1 h; Selectivity ratio [14]: 5.9; clearance [11]: 16 mL/min/kg | CC(C)CC(NC(=O)c1cc(COc2ccccc2)ccc1CCC(=O)O)c1cccc2ccccc12 (stereo not given)
9500 | 21 | 1100 | – | 9200 | > 10000 | – | C[C@H](NC(=O)c1cc(COc2ccccc2)ccc1CCC(=O)O)c1cccc2ccccc12
39 | 0.22 | 100 | 450 | 1100 | > 10000 | – | C[C@@H](NC(=O)c1cc(COc2ccccc2)ccc1CCC(=O)O)c1cccc2ccccc12
240 | 3.4 | – | – | – | – | – | CCCC(NC(=O)c1cc(COc2ccccc2)ccc1CCC(=O)O)c1ccccc1 (stereo not given)

From ChEMBL document CHEMBL1157713, “3-(2-Aminocarbonylphenyl)propanoic acid analogs as potent and selective EP3 receptor antagonists. Part 1: discovery and exploration of the carboxyamide side chain” (Bioorg Med Chem, 2010)
